The text below walks through data of ChEMBL document CHEMBL5104117, “Armeniaspirol analogues with more potent Gram-positive antibiotic activity show enhanced inhibition of the ATP-dependent proteases ClpXP and ClpYQ” (RSC Med Chem, 2022).

Data set [1] has as its system Enterococcus faecalis. The data set can be described thus: Bacteriostatic activity against vancomycin resistant Enterococcus faecalis NJ3 assessed as inhibition of bacterial growth by microtiter broth dilution method. Format: functional, organism-based. A general note: In broth dilution the organism is exposed to a series of concentrations in liquid medium.
For data set [2], the system named is Staphylococcus aureus. As to the kind of experiment: Antibiotic activity against methicillin-resistant Staphylococcus aureus LAC-Fitz-USA300 assessed as inhibition of bacterial growth incubated for 16 hrs by microtiter broth dilution method. It is filed as functional. In outline:
(§1)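 Microtiter broth dilution assay in liquid medium, run alongside MBC determination, against a Gram-positive panel; the MIC was read as growth inhibition.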

Data set [3] deals with Pseudomonas aeruginosa. The data set can be described thus: Bacteriostatic activity against Pseudomonas aeruginosa PA01 assessed as inhibition of bacterial growth by microtiter broth dilution method. Format: functional, organism-based.
The subject of data set [4] is Staphylococcus aureus. As to the kind of experiment: Inhibition of ClpX/ClpP activity in methicillin-resistant Staphylococcus aureus USA300 assessed as increase in urease activation incubated of overnight by phenol red dye based microplate reader analysis. The gist of the method:
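Cell-based ClpXP readout in MRSA USA300 grown in Christensen's urea medium with phenol red indicator. ClpXP inhibition raises urease activity, which hydrolyses urea and releases ammonia, and the rising pH turns the medium from yellow to red. Minimum effective concentration (MEC) was taken as the lowest level that raised urease activity above background.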

Data set [5] has as its system Enterococcus faecalis. As to the kind of experiment: Antibiotic activity against vancomycin resistant Enterococcus faecalis NJ3 assessed as inhibition of bacterial growth incubated for 16 hrs by microtiter broth dilution method. It is filed as functional. In outline:
as §1

Data set [6] deals with Staphylococcus aureus. The data set can be described thus: Bacteriostatic activity against methicillin-resistant Staphylococcus aureus IA116-USA100 assessed as inhibition of bacterial growth by microtiter broth dilution method. It is filed as functional, organism-based.
Data set [7] relates to Staphylococcus aureus. The data set can be described thus: Antibiotic activity against methicillin-resistant Staphylococcus aureus MW2-USA400 assessed as inhibition of bacterial growth incubated for 16 hrs by microtiter broth dilution method. Format: functional. The gist of the method:
as §1

Data set [8] relates to Staphylococcus aureus. The data set can be described thus: Bacteriostatic activity against methicillin-resistant Staphylococcus aureus MN8-USA200 assessed as inhibition of bacterial growth by microtiter broth dilution method. It is filed as functional, organism-based.
Data set [9] relates to Staphylococcus aureus. The data set can be described thus: Antibiotic activity against methicillin-resistant Staphylococcus aureus IA116-USA100 assessed as inhibition of bacterial growth incubated for 16 hrs by microtiter broth dilution method. Format: functional. In outline: as §1
Data set [10] deals with Staphylococcus aureus. The data set can be described thus: Bacteriostatic activity against methicillin-resistant Staphylococcus aureus LAC-Fitz-USA300 assessed as inhibition of bacterial growth by microtiter broth dilution method. Format: functional, organism-based.
The subject of data set [11] is Pseudomonas aeruginosa. As to the kind of experiment: Antibiotic activity against Pseudomonas aeruginosa PA01 assessed as inhibition of bacterial growth incubated for 16 hrs by microtiter broth dilution method. Format: functional.
A short description of data set [12]: Inhibition of C-terminal His tagged Bacillus subtilis ClpY/ClpQ expressed in Escherichia coli BL21 (DE3) using Cbz-Gly-Gly-Leu-AMC as peptide substrate by Cheng-prusoff equation analysis. The gist of the method:
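Recombinant purified B. subtilis ClpYQ was used for inhibition kinetics. Peptide hydrolysis of the fluorogenic substrate Cbz-GGL-AMC at 100 μM was followed over a range of compound concentrations to give a dose-response curve.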

Data set [13] concerns Staphylococcus aureus. The data set can be described thus: Antibiotic activity against methicillin-resistant Staphylococcus aureus MN8-USA200 assessed as inhibition of bacterial growth incubated for 16 hrs by microtiter broth dilution method. It is filed as functional. In outline: as §1
Data set [14] relates to Staphylococcus aureus. As to the kind of experiment: Bacteriostatic activity against methicillin-resistant Staphylococcus aureus MW2-USA400 assessed as inhibition of bacterial growth by microtiter broth dilution method. It is filed as functional, organism-based.
Data set [15] in a line: Cytotoxicity against human A549 cells assessed as number of viable cells at 100 uM incubated for 24 hrs by calcein-AM and ethidium homodimer-1 staining based flow cytometry. To be noted: read-out: Activity. Format: toxicity, cell-based. The gist of the method:
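A549 human lung epithelial carcinoma cells were incubated with compound at up to 100 μM and stained with calcein-AM and ethidium homodimer-1. Viable and dead fractions were determined by confocal microscopy and flow cytometry, against a vehicle control.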

Data set [16] is described as follows: Toxicity in sheep RBC assessed as induction of hemolysis at 200 uM and measured after 1 hr relative to control. To be noted: sheep red blood cells, read-out: Activity. It is filed as cell-based, Ovis aries, Erythrocyte. In outline:
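Hemolytic activity was measured as percent lysis of sheep erythrocytes, with compound tested up to 200 μM.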

In brackets after ≈: the same amount, converted by molar mass. Activity calls are given as the source filed them. The calls are words filed in the database; no cut-off is given here.

On to `CCCCCCc1c(O)c(Cl)cc2c1OC1(C2=O)C(Cl)=C(Cl)C(=O)N1Cc1ccc(C(F)(F)F)cc1` (stereo unspecified), for which the outcome in data set [1], in data set [3], in data set [6], in data set [8], in [10] and in data set [14] was Active. The MIC (usually the lowest concentration that inhibits growth of the organism) in data set [2] was 2 µg/mL (≈ 3.55 µM); in data set [5], 2 µg/mL (≈ 3.55 µM); in [7], 2 µg/mL (≈ 3.55 µM); in data set [9], 2 µg/mL (≈ 3.55 µM); in data set [11] it was above 32 µg/mL; in [13], 2 µg/mL (≈ 3.55 µM). In data set [4], the MEC worked out at 1 µg/mL. In data set [12], the Ki (in general, the equilibrium dissociation constant of an inhibitor or competing ligand from its target) stood at 570 nM.

Take `Cc1c(O)c(Cl)cc2c1OC1(C2=O)C(Cl)=C(Cl)C(=O)N1Cc1ccc(C(F)(F)F)cc1` (stereo unspecified): the outcome in data set [1], in [3], in data set [6], in data set [8], in data set [10] and in [14] was Active. The MIC was 16 µg/mL (≈ 32.5 µM) in data set [2]; 32 µg/mL (≈ 65 µM) in data set [5]; 16 µg/mL (≈ 32.5 µM) in data set [7]; 16 µg/mL (≈ 32.5 µM) in data set [9]; above 32 µg/mL in data set [11]; 16 µg/mL (≈ 32.5 µM) in data set [13].

Consider `CCCCCCCCCCCCN1C(=O)C(Cl)=C(Cl)C12Oc1c(cc(Cl)c(O)c1CCCCCC)C2=O` (stereo unspecified), for which the result in data set [1], in [3], in data set [6], in data set [8], in data set [10] and in [14] was Active. In addition, the MIC was 16 µg/mL (≈ 27.9 µM) in data set [2]; 8 µg/mL (≈ 14 µM) in data set [5]; 8 µg/mL (≈ 14 µM) in [7]; 8 µg/mL (≈ 14 µM) in data set [9]; above 32 µg/mL in data set [11]; 16 µg/mL (≈ 27.9 µM) in data set [13].

Take `CCCCCCc1c(O)c(Cl)cc2c1OC1(C2=O)C(Cl)=C(Cl)C(=O)N1CCc1ccccc1` (stereo unspecified): the outcome in data set [1], in data set [3], in data set [6], in data set [8], in data set [10] and in [14] was Active. In addition, the viability at 24 h, 100 µM in [15] is above 95%. In addition, the MIC was 0.5 µg/mL (≈ 0.983 µM) in [2]; 1 µg/mL (≈ 1.97 µM) in data set [5]; 0.5 µg/mL (≈ 0.983 µM) in [7]; 1 µg/mL (≈ 1.97 µM) in data set [9]; above 32 µg/mL in [11]; 0.5 µg/mL (≈ 0.983 µM) in [13]. Further, in [4], the MEC came out at 0.25 µg/mL. Further, in [16], the hemolysis at 1 h, 200 µM was below 5%. In addition, in data set [12], the Ki was found to be 410 nM.

As for `CCCCCCc1c(O)c(Cl)cc2c1OC1(C2=O)C(Cl)=C(Cl)C(=O)N1Cc1ccc(C)cc1` (stereo unspecified), the outcome in [1], in data set [3], in [6], in [8], in data set [10] and in [14] was Active. For the same compound, the MIC in data set [2] is 0.5 µg/mL (≈ 0.983 µM); in data set [5] it was 1 µg/mL (≈ 1.97 µM); in data set [7], 0.5 µg/mL (≈ 0.983 µM); in [9] it was 1 µg/mL (≈ 1.97 µM); in data set [11] it was above 32 µg/mL; in data set [13], 0.5 µg/mL (≈ 0.983 µM). Also, the MEC in data set [4] was found to be 0.25 µg/mL. In addition, the inhibitory constant (Ki) in data set [12] amounted to 150 nM.

Consider `CCCCCCN1C(=O)C(Cl)=C(Cl)C12Oc1c(cc(Cl)c(O)c1C)C2=O` (stereo unspecified), for which the outcome in data set [1], in [3], in [6], in data set [8], in [10] and in data set [14] was Active. Further, the MIC in data set [2] is 4 µg/mL (≈ 9.55 µM); in data set [5] it was 8 µg/mL (≈ 19.1 µM); in data set [7], 8 µg/mL (≈ 19.1 µM); in data set [9] it was 4 µg/mL (≈ 9.55 µM); in [11], above 32 µg/mL; in data set [13] it was 4 µg/mL (≈ 9.55 µM).

On to `Cc1c(O)c(Cl)cc2c1OC1(C2=O)C(Cl)=C(Cl)C(=O)N1Cc1ccccc1` (stereo unspecified), for which the result in data set [1], in [3], in data set [6], in [8], in [10] and in data set [14] was Active. Further, the minimal inhibitory concentration (MIC) in data set [2] was 32 µg/mL (≈ 75.4 µM); in data set [5] it was above 32 µg/mL; in data set [7], 32 µg/mL (≈ 75.4 µM); in [9] it was above 32 µg/mL; in data set [11], above 32 µg/mL; in data set [13], above 32 µg/mL.

In the case of `CCCCCCc1c(O)c(Cl)cc2c1OC1(C2=O)C(Cl)=C(Cl)C(=O)N1Cc1ccccc1` (stereo unspecified), the result in data set [1], in data set [3], in data set [6], in data set [8], in data set [10] and in data set [14] was Active. Also, the MIC was 1 µg/mL (≈ 2.02 µM) in data set [2]; 2 µg/mL (≈ 4.04 µM) in data set [5]; 2 µg/mL (≈ 4.04 µM) in data set [7]; 1 µg/mL (≈ 2.02 µM) in [9]; above 32 µg/mL in [11]; 1 µg/mL (≈ 2.02 µM) in [13]. For the same compound, in [4], the MEC was determined as 0.25 µg/mL. In data set [12], this compound gave a Ki of 580 nM.

With `C=CCN1C(=O)C(Cl)=C(Cl)C12Oc1c(cc(Cl)c(O)c1CCCCCC)C2=O` (stereo unspecified), the outcome in data set [1], in data set [3], in data set [6], in data set [8], in data set [10] and in [14] was Active. For the same compound, the MIC in data set [2] is 4 µg/mL (≈ 8.99 µM); in data set [5] it was 8 µg/mL (≈ 18 µM); in data set [7] it was 4 µg/mL (≈ 8.99 µM); in data set [9], 4 µg/mL (≈ 8.99 µM); in data set [11], above 32 µg/mL; in data set [13], 4 µg/mL (≈ 8.99 µM).

On to `CCCCCCCCCCCCN1C(=O)C(Cl)=C(Cl)C12Oc1c(cc(Cl)c(O)c1C)C2=O` (stereo unspecified), for which the outcome in data set [1], in [3], in data set [6], in [8], in [10] and in data set [14] was Active. Further, the MIC in data set [2] was 1 µg/mL (≈ 1.99 µM); in data set [5] it was 0.5 µg/mL (≈ 0.994 µM); in [7], 2 µg/mL (≈ 3.98 µM); in data set [9] it was 2 µg/mL (≈ 3.98 µM); in data set [11] it was above 32 µg/mL; in data set [13] it was 2 µg/mL (≈ 3.98 µM). Also, in data set [4], the MEC turned out to be 0.5 µg/mL. The same compound yielded a Ki in data set [12] of 1000 nM.

In the case of `C=CCN1C(=O)C(Cl)=C(Cl)C12Oc1c(cc(Cl)c(O)c1C)C2=O` (stereo unspecified), the result in data set [1], in data set [3], in [6], in data set [8], in [10] and in data set [14] was Active. For the same compound, the MIC in data set [2], in data set [5], in data set [7], in data set [9], in data set [11] and in data set [13] was above 32 µg/mL in each case.

For `Cc1c(O)c(Cl)cc2c1OC1(C2=O)C(Cl)=C(Cl)C(=O)N1C` (stereo unspecified), the outcome in data set [1], in data set [3], in [6], in data set [8], in [10] and in [14] was Active. Besides, the minimal inhibitory concentration (MIC) in data set [2], in data set [5], in data set [7], in data set [9], in data set [11] and in data set [13] was above 32 µg/mL in each case.
